From PubChem BioAssay
SIAE inh: blocks human sialic acid acetylesterase | SIAE FP-Rh probe binding, fluorescence polarization | inhibition, % at 9.66 µM | hit rate 0.69% among 370,000;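 active means inhibition above a cutoff: mean of compounds within the control limits plus 3 SD of those, cut at about 17% in these data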;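 further: 0% = plate median of compound wells and 100% = probe without SIAE protein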
Target sequence (Q9HAT2 whole entry, looked up): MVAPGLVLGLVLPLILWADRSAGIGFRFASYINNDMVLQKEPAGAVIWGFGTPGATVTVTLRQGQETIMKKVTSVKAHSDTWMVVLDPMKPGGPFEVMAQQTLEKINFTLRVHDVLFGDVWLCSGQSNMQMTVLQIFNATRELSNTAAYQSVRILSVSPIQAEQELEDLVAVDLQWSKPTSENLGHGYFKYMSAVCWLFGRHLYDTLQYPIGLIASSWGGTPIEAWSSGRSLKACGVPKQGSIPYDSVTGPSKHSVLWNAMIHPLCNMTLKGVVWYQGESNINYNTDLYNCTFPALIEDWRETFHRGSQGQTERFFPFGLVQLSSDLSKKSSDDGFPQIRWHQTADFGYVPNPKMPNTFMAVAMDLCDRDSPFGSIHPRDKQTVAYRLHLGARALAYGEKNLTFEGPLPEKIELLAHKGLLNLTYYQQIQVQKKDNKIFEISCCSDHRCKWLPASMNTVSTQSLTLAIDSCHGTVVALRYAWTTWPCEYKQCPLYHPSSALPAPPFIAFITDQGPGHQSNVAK
ABHD4 inh: inhibits mouse alpha/beta hydrolase domain 4 | hit rate 0.54% among 370,000 | Q8VD66 | AID 720543 | inhibition, % at 8.92 µM | purified mABHD4, FP-Rh probe fluorescence polarization;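 active means inhibition exceeding the mean over every tested compound plus 3 SD, cut at about 30% in these data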;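 further: 0% = plate median of compound wells and 100% = S159A mutant with DMSO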
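Material: mouse ABHD4 enzyme, wild type; Benchmarks: S159A mutant high control, sample median low control; Buffer or medium: HEPES pH 7.0, NaCl, Pluronic buffer; Signal: fluorescence polarization; Read-out: percent inhibition of probe binding, normalized to plate controls; Timing: pre-incubation 45 min, probe exposure 60 min, at 25 °C; Dosing: 8.92 µM, single dose.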
HTRA1 inhibitor: blocks human HTRA1 serine peptidase; recombinant HTRA1, FP-rhodamine activity-based probe, fluorescence polarization; inhibition, % at 5.96 µM; AID 504803; hit rate 0.5% among 340,000; in the data active means inhibition above about 36%;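 further: 0% = enzyme with DMSO and 100% = wells lacking enzyme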
TCR CD3 inh: inhibitors of human TCR-CD3 interaction; TAMRA-labeled TCR probe fluorescence, biochemical; inhibition, % at 9.4 µM; hit rate 0.37% among 360,000; AID 651800; in the data active means inhibition above about 19%;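 further: recombinant mutant TCR 2C K166C tagged with TAMRA read by polarization; 0% = receptor in buffer alone and 100% = receptor with positive control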
DAGLB inhibitor: blocks human DAGLB lipase activity; inhibition, % at 5.17 µM; HEK293T DAGLB membrane lysate, EnzChek fluorogenic substrate; hit rate 0.059% among 340,000; AID 504411; in the data active means inhibition above about 34%;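 further: 0% = enzyme with vehicle and 100% = wells lacking enzyme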
The depositor's hits bear a star; / = not tested or not shown; ! = repeats disagree. Shown are actives, neighbours in structure and some others; about 1.5% of the full set was active somewhere.

SMILES	SIAE inh	ABHD4 inh	HTRA1 inhibitor	TCR CD3 inh	DAGLB inhibitor
Cc1cc(N2CCN(CC(C)(C)O)C[C@@H]2C)ccc1N1CCN(CC(C)(C)O)[C@H](C)C1	6	-14	/	-2	/
O=C(Nc1ccc([N+](=O)[O-])cc1)Nc1ccc(OC(F)F)c(Cl)c1	-284	-29	-112	40*	-6
CC(C)n1nnnc1C1(C)CN(S(C)(=O)=O)CC(=O)N1Cc1cccc(C(F)(F)F)c1 (configuration not stated)	7	-1	/	/	/
Cc1cc(C)n(CCNC(=O)[C@@H](Cc2ccccc2)NC(=O)[C@H]2O[C@@H](n3ccc(=O)[nH]c3=O)[C@H](O)[C@@H]2O)n1	4	2	/	-4	/
O=C1c2cccnc2-c2ncccc21	1	0	1	3	-1
CC(OC(=O)Cc1ccccc1[N+](=O)[O-])C(=O)NC(=O)NC1CCCCC1 (configuration not stated)	0	-2	58*	3	7
CCc1ccc(S(=O)(=O)/N=C2\C=C(Nc3ccc(C(=O)O)cc3)C(=O)c3ccccc32)cc1	13	54*	33	-1	11
O=C1c2ccccc2NC(c2cc(Cl)cc(Cl)c2O)N1CCc1ccccn1 (configuration not stated)	4	3	/	1	/
N#CC(C#N)=C(N)/C(C#N)=C/c1cc(O)c(O)c(O)c1	-14	33*	19	6	14
CC1=C(C(=O)OCc2ccccc2)C(c2ccc(C)o2)C2=C(CCCC2=O)N1 (configuration not stated)	33*	-4	-5	3	-3
C=CCN1C(=O)c2n[nH]c(COC)c2C1c1cccc(C(F)(F)F)c1 (configuration not stated)	1	-7	/	1	/
CCN1CCN(Cc2ccc(NC(=O)c3cc(NC(=O)c4cc(-c5ccc(OC)cc5)n[nH]4)cc(OC)c3)cc2C(F)(F)F)CC1	-136	-88	-105	28*	-4
CC(C)[C@H](NC(=O)c1ccc(Cl)cc1Cl)C(=O)N1CCC[C@H]1C(=O)NCc1ccccc1	3	-8	/	-3	/
CC(C)[C@H](NC(=O)c1cccs1)C(=O)N1CCC[C@H]1C(=O)NCc1ccccc1	0	1	/	-8	/
C=CS(=O)(=O)N(C(=C)C(=O)OC)S(C)(=O)=O	7	3	/	-2	/
Cc1cc(Nc2ccc(Cl)cc2)nc(NCc2ccccc2)n1	23*	17	-17	-1	0
COc1ccc(-c2cc(C(=O)Nc3cc(OC)cc(C(=O)Nc4cccc(C(F)(F)F)c4)c3)[nH]n2)cc1	-123	-32	-102	68*!	-5
COc1cccc(NC(=S)N2CCN(C)CC2)c1	7	-3	3	3	0
CCOC(=O)N1CCN(C(=O)C[C@@H]2C(=O)N(Cc3ccc(OC)cc3)C3=CCN(C(=O)OC(C)(C)C)C[C@]32C(=O)OCC)CC1	-2	-5	/	/	/
CCOC(=O)CCC(=O)N1CCOCCOCCOCC1	-5	-3	-5	1	-5
COc1ccc(NC(=S)NNC(=S)Nc2cccc(C(F)(F)F)c2)cc1	31*	12	28	-5	5
COc1cccc(NC(=O)Cc2cn(C)c3ccccc23)c1	0	2	-5	-2	-7
C[C@@H]1CCCCO[C@@H](CN(C)C(=O)CCC(F)(F)F)[C@@H](C)CN([C@H](C)CO)C(=O)c2cc(NS(=O)(=O)c3cccs3)ccc2O1	-2	2	/	-2	/
Cc1cccc(NC(=O)CSc2nnc(Cn3cnc4ccccc43)o2)c1	0	3	-5	3	3
S=C(NNc1ccnc2cc(Cl)ccc12)Nc1ccc(Cl)cc1Cl	19*	20	7	1	-1
SMILES	SIAE inh	ABHD4 inh	HTRA1 inhibitor	TCR CD3 inh	DAGLB inhibitor
COc1cc2c(cc1OC)CSC1C(=O)N(C)C(SC2)C(=O)N1C	0	2	/	/	/
CCc1ccc2c(c1)C1(NN=C(c3cccc4ccccc34)S1)C(=O)N2 (configuration not stated)	5	29	55*	-2	23
O=C(Nc1ccc(F)cc1)OCc1cn(Cc2ccc(F)cc2)nn1	-1	-5	/	/	/
O=C(Nc1ccc(Nc2cccnc2)cc1)c1c[nH]c2ccccc12	13	42*	/	0	/
CCc1cccc2cc3c(N)c(C(=O)Nc4ccc(S(=O)(=O)N5CCCC5)cc4)sc3nc12	27*	7	-4	-7	-10
FC(F)(F)c1cnc(NNC(=S)Nc2cccnc2)c(Cl)c1	-2	10	6	0	4
Cc1cc(N)ccc1N1CCCC1	/	/	82*	/	7
C[C@H](CO)N1C[C@H](C)[C@@H](CN(C)C(=O)Nc2ccc(C(F)(F)F)cc2)Oc2ccc(NS(=O)(=O)c3ccc(F)cc3)cc2C1=O	-15	-15	-24	-4	-2
Cc1ccccc1C(=O)Nc1ccc(-c2nc3ccc(C(=O)c4ccccc4)cc3[nH]2)cc1	-145	-110	-112	67*	1
COc1ccc(NC(=O)CSc2ccc3c4c(cccc24)C(=O)c2ccccc2-3)cc1	7	3	13	4	-4
Nc1c(C(=O)NC2CC2)sc2nc3c(c(-c4ccco4)c12)CC/C3=C/c1ccco1	/	/	54*	/	9
Nc1[nH]c(C(=O)c2ccc(Br)cc2)c(-c2ccc(Br)cc2)c1C(=O)NCc1cccc2ccccc12	4	-2	/	-3	/
CCN1CCN(Cc2ccc(NC(=O)c3cc(NC(=O)c4ccc5n[nH]nc5c4)cc(OC)c3)cc2C(F)(F)F)CC1	-16	-63	-31	7	-1
Cc1cc(Oc2cccc3c2S(=O)(=O)N([C@H](C)c2ccccc2)C[C@@H](COCc2ccccc2)O3)cc(C)c1C	6	6	/	5	/
COc1ccc(C2NC(=O)CCC2[N+](=O)[O-])cc1OC (configuration not stated)	4	3	6	4	1
COC(=O)c1ccccc1NC1=C/C(=N\S(=O)(=O)c2ccc(C(=O)O)cc2)c2ccccc2C1=O	/	/	45*	/	19
C/C(=N\NC(=O)c1cc(C2CC2)nc2ccccc12)c1ccc(C)s1	-1	3	-13	6	-1
CCCCS(=O)(=O)N1C2=NC(C(=O)OCC)=C(C(=O)OCC)C3N(Cc4ccc(C#N)cc4)c4ccccc4[C@]23C[C@H]1C(=O)OC (some centres not stated)	6	-10	/	-1	/
COC(=O)C1=C(C)N(Cc2ccccc2C(F)(F)F)C(=NCc2ccc(OC)cc2)NC1c1cccc(Cl)c1 (configuration not stated)	-3	6	/	-4	/
O=Cc1ccc(/C=C2\c3ccccc3C(=O)N2c2ccccc2)o1	10	41*	/	-4	/
COc1cc(NC(=O)c2cc3cccc(OC)c3o2)cc(C(=O)Nc2cccc(C(F)(F)F)c2)c1	-137	-45	-66	45*	-5
COC(=O)[C@@]1(Cc2ccc(F)cc2)[C@H]2c3cc(C(=O)N4CCCC4)n(Cc4ccc(C(F)(F)F)nc4)c3C[C@H]2CN1C(=O)c1ccccc1	17*	-8	/	3	/
CC(=O)Oc1cc(O)c2c(=O)c(OC(C)=O)c(-c3ccc(OC(C)=O)c(OC(C)=O)c3)oc2c1	/	/	50*	/	4
Cn1c(=S)c2[nH]c(SCCN)nc2n(C)c1=O	5	39*	3	-6	4
